Laboratory results taken from ChEMBL document CHEMBL3112554, “Discovery of simplified N²-substituted pyrazolo[3,4-d]pyrimidine derivatives as novel adenosine receptor antagonists: efficient synthetic approaches, biological evaluations and molecular docking studies” (Bioorg Med Chem, 2014).

Legend:
[1] = molecular target: Adenosine receptors; A1 & A3 (Homo sapiens) (UniProt P30542+P0DMS8); experiment: Selectivity ratio of Ki for human adenosine A1 receptor to Ki for human adenosine A3 receptor
Method in brief: (§1)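 Ratios of Ki values from displacement assays in CHO cells (3 h, room temperature). The hA1 Ki ([3H]CCPA) or the hA2A Ki ([3H]NECA) was divided by the hA3 Ki ([3H]HEMADO). Each Ki is a geometric mean of n = 3–6.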

[2] = molecular target: T1, Adenosine receptor A2b (Homo sapiens, UniProt P29275); experiment: Antagonist activity at human adenosine A2B receptor expressed in CHO cells assessed as inhibition of NECA-induced adenylyl cyclase activity after 20 mins in presence of [alpha-32P]ATP; assay type: functional, cell-based
T1 sequence (P29275 whole entry): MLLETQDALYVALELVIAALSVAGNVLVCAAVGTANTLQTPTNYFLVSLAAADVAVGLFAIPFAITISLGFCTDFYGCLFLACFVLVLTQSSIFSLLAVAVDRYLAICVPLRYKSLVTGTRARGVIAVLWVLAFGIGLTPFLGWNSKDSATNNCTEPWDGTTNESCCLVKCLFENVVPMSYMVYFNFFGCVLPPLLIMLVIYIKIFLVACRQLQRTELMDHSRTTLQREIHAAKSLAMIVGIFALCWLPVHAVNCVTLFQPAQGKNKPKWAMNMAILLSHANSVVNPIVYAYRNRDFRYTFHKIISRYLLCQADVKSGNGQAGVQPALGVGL
Method in brief: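 Membranes from CHO cells transfected with the human A2B receptor were incubated for 20 min with 100 nM NECA, 150,000 cpm [α-32P]ATP and test compound at several concentrations. The incubation mixture contained no EGTA and no NaCl. Ki was derived from concentration-dependent inhibition of NECA-stimulated adenylyl cyclase activity (n = 3–6).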

[3] = molecular target: T2, Adenosine receptor A3 (Homo sapiens, UniProt P0DMS8); experiment: Displacement of [3H]-HEMADO from human adenosine A3 receptor expressed in CHO cells after 3 hrs by topcount scintillation counting analysis; assay type: cell-based
T2 sequence (P0DMS8 whole entry): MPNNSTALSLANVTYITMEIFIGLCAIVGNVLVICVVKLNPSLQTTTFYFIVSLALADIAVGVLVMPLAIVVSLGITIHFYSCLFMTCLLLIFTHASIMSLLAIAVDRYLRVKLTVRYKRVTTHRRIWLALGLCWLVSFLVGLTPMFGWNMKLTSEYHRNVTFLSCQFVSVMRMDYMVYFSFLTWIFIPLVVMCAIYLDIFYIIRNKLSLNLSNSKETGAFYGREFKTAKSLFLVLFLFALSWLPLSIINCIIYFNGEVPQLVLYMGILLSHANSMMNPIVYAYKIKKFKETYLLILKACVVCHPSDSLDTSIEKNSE
Method in brief: (§2)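 Radioligand binding to membranes from CHO cells expressing the human receptor, run for 3 h at room temperature. Radioligands were [3H]CCPA for hA1, [3H]NECA for hA2A and [3H]HEMADO for hA3. Nonspecific binding was defined with 1 mM theophylline (hA1) or 100 µM R-PIA (hA2A, hA3). Bound ligand was separated by GF/B filtration and counted. Ki came from nonlinear fitting of competition curves using Cheng-Prusoff, as geometric means of n = 3–6 with 95% CI.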

[4] = organism: Homo sapiens; experiment: Selectivity ratio of Ki for human adenosine A2A receptor to Ki for human adenosine A3 receptor; method in brief: as §1
[5] = molecular target: T3, Adenosine receptor A1 (Homo sapiens, UniProt P30542); experiment: Displacement of [3H]-CCPA from human adenosine A1 receptor expressed in CHO cells after 3 hrs by topcount scintillation counting analysis; assay type: cell-based; method in brief: as §2
T3 sequence (P30542 whole entry): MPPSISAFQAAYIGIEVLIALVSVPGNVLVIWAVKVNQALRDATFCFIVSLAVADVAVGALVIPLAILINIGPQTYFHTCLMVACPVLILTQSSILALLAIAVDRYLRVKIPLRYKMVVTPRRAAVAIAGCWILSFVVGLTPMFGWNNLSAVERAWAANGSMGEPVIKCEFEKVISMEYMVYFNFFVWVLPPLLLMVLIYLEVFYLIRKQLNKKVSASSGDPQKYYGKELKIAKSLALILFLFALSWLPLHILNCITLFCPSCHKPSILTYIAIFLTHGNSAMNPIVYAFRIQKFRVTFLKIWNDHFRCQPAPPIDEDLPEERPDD

[6] = molecular target: Adenosine receptor A2a (Homo sapiens, UniProt P29274); experiment: Displacement of [3H]-NECA from human adenosine A2A receptor expressed in CHO cells after 3 hrs by topcount scintillation counting analysis; assay type: cell-based; method in brief: as §2
Adenosine receptor A2a, sequence (P29274 whole entry): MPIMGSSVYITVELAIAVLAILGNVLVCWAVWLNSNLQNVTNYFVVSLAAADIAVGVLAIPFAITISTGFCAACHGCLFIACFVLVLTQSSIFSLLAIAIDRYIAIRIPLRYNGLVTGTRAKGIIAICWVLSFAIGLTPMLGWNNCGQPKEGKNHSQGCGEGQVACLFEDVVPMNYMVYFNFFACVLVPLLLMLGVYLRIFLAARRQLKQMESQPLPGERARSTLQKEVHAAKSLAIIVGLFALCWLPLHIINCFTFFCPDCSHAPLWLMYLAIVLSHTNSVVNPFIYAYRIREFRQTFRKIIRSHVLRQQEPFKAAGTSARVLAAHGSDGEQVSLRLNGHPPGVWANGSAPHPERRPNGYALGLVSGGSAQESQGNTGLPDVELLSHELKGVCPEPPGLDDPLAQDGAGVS

| SMILES | Ratio Ki [1] | Ki [2] [µM] | Ki [3] [µM] | Ratio Ki [4] | Ki [5] [µM] | Ki [6] [µM] |
| --- | --- | --- | --- | --- | --- | --- |
| O=C(Nc1nc(Cl)c2cn(CCc3ccccc3)nc2n1)c1ccccc1 | 0.4 | > 20 | 8.6 | 0.3 | 3.8 | 3.1 |
| Cn1cc2c(Cl)nc(NC(=O)c3ccc(F)cc3)nc2n1 | > 3.1 | > 20 | 31.9 | 0.6 | > 100 | 20.5 |
| Nc1nc(Cl)c2cn(CCc3ccccc3)nc2n1 | – | > 20 | > 100 | > 0.03 | 4.3 | 3.7 |
| CC(C)n1cc2c(Cl)nc(NC(=O)Cc3ccccc3)nc2n1 | 0.07 | > 10 | 27.1 | 0.17 | 1.9 | 4.7 |
| CC(C)n1cc2c(Cl)nc(NC(=O)c3ccccc3)nc2n1 | 1.5 | > 20 | 12.8 | 0.3 | 19.6 | 4.6 |
| CC(C)n1cc2c(Cl)nc(NC(=O)c3ccc(C(F)(F)F)cc3)nc2n1 | 1.3 | > 20 | 10.3 | 0.2 | 13.8 | 2.7 |
| CC(C)(C)Cn1cc2c(Cl)nc(NC(=O)Cc3ccccc3)nc2n1 | 2.9 | > 20 | 10.9 | 2.1 | 31.9 | 23.6 |
| Cn1cc2c(Cl)nc(NC(=O)c3ccc(C(F)(F)F)cc3)nc2n1 | > 2.9 | > 20 | 33.5 | 0.7 | > 100 | 25.6 |
| Cn1cc2c(Cl)nc(NC(=O)Cc3ccccc3)nc2n1 | 2.4 | > 20 | 6.6 | 4.5 | 16.3 | 29.9 |
| CCOC(=O)c1nc(NC(=O)c2ccc(C)cc2)nc2nn(CC(C)(C)C)cc12 | > 111 | > 20 | 0.9 | > 111 | > 100 | > 100 |
| O=C(Nc1nc(Cl)c2cn(CCc3ccccc3)nc2n1)c1ccc(C(F)(F)F)cc1 | > 21.4 | > 20 | 2.8 | 5.8 | > 60 | 16.4 |
| O=C(c1ccccc1)N(C(=O)c1ccccc1)c1nc(Cl)c2cn(CCc3ccccc3)nc2n1 | > 34.5 | > 20 | 2.9 | 2 | > 100 | 5.4 |
| Cn1cc2c(Cl)nc(N(C(=O)c3ccccc3)C(=O)c3ccccc3)nc2n1 | > 8.4 | > 20 | 7.1 | 2.4 | > 60 | 17.5 |
| Cc1ccc(C(=O)Nc2nc(Cl)c3cn(CCc4ccccc4)nc3n2)cc1 | 7.2 | > 20 | 1.5 | 6.6 | 10.8 | 9.9 |
| CC(C)n1cc2c(Cl)nc(N)nc2n1 | – | > 10 | > 100 | 0.03 | 9 | 3.3 |
| CC(C)(C)Cn1cc2c(Cl)nc(NC(=O)c3ccccc3)nc2n1 | 0.3 | ≥ 10 | 30.3 | 0.1 | 11 | 3.5 |
| CCOC(=O)c1nc(NC(=O)c2ccc(C(F)(F)F)cc2)nc2nn(CC(C)(C)C)cc12 | > 77 | > 20 | 1.3 | > 77 | > 100 | > 100 |
| O=C(Cc1ccccc1)Nc1nc(Cl)c2cn(CCc3ccccc3)nc2n1 | 0.5 | > 20 | 11.4 | 0.7 | 6.5 | 8.6 |
| CC(C)(C)Cn1cc2c(Cl)nc(N(C(=O)c3ccccc3)C(=O)c3ccccc3)nc2n1 | > 15.3 | > 20 | 6.5 | > 15.3 | > 100 | > 100 |
| Cc1ccc(C(=O)Nc2nc(Cl)c3cn(CC(C)(C)C)nc3n2)cc1 | 2.2 | > 10 | 5 | 0.4 | 11.1 | 2.1 |
| Cn1cc2c(Cl)nc(NC(=O)c3ccccc3)nc2n1 | > 4.2 | > 20 | 23.6 | 1 | > 100 | 24.2 |
| CC(C)(C)Cn1cc2c(Cl)nc(N)nc2n1 | – | > 10 | > 60 | > 0.6 | 12 | 4.1 |
| Cc1ccc(C(=O)Nc2nc(Cl)c3cn(C)nc3n2)cc1 | > 7.4 | > 20 | 13.5 | 0.8 | > 100 | 12 |
| CC(C)(C)Cn1cc2c(Cl)nc(NC(=O)c3ccc(C(F)(F)F)cc3)nc2n1 | > 15 | > 20 | 6.6 | > 15 | > 100 | > 100 |
| Cn1cc2c(Cl)nc(N)nc2n1 | – | > 20 | > 100 | > 0.09 | 29.7 | 9.1 |
| CC(C)(C)Cn1cc2c(Cl)nc(NC(=O)c3ccc(F)cc3)nc2n1 | 2.7 | > 10 | 5.9 | 0.3 | 16.5 | 2.2 |
